Assay results: ChEMBL document CHEMBL4811269, “Design, synthesis and antibacterial evaluation of novel C-11, C-9 or C-2'-substituted 3-O-descladinosyl-3-ketoclarithromycin derivatives” (Bioorg Med Chem Lett, 2021)
In brackets after ≈: the same amount, converted by molar mass.

How the values were obtained:
[1] = tested on: Streptococcus pneumoniae; test: Antibacterial activity against erythromycin-resistant Streptococcus pneumoniae B1 by broth microdilution method; type: functional
In short: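 MIC by standard NCCLS broth microdilution, reported in µg/mL. The strain expresses the ermB gene. Clarithromycin and azithromycin were run alongside as references.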

[2] = tested on: Staphylococcus aureus; test: Antibacterial activity against penicillin-resistant Staphylococcus aureus ATCC 31007 by broth microdilution method; type: functional
In short: (§1)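 MIC by standard NCCLS broth microdilution against resistant S. aureus strains, reported in µg/mL. Clarithromycin and azithromycin were run alongside as references.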

[3] = tested on: Staphylococcus aureus; test: Antibacterial activity against methicillin-resistant Staphylococcus aureus ATCC 43300 by broth microdilution method; type: functional; in short: as §1
[4] = tested on: Streptococcus pyogenes; test: Antibacterial activity against erythromycin-resistant Streptococcus pyogenes R1 by broth microdilution method; type: functional
In short: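 MIC by standard NCCLS broth microdilution, reported in µg/mL. The strain is a clinically isolated erythromycin-resistant strain. Clarithromycin and azithromycin were run alongside as references.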

[5] = tested on: Staphylococcus aureus; test: Antibacterial activity against erythromycin-susceptible Staphylococcus aureus ATCC 25923 by broth microdilution method; type: functional
In short: (§2)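 MIC determined by standard broth microdilution per NCCLS recommendations, read as minimal inhibitory concentration in µg/mL. Standard ATCC strains tested alongside the other panel strains, with clarithromycin and azithromycin as reference agents.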

[6] = tested on: Pseudomonas aeruginosa; test: Antibacterial activity against penicillin-susceptible Pseudomonas aeruginosa ATCC 27853 by broth microdilution method; type: functional; in short: as §2
[7] = tested on: Streptococcus pneumoniae; test: Antibacterial activity against erythromycin-resistant Streptococcus pneumoniae AB11 by broth microdilution method; type: functional
In short: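 MIC by standard NCCLS broth microdilution, reported in µg/mL. The strain expresses the ermB and mefA genes. Clarithromycin and azithromycin were run alongside as references.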

[8] = tested on: Bacillus subtilis; test: Antibacterial activity against penicillin-susceptible Bacillus subtilis ATCC9372 by broth microdilution method; type: functional; in short: as §2
[9] = Chemical stability of the compound in pH 7.4 phosphate solution after 24 hrs by HPLC analysis; type: physicochemical; settings: buffer, pH 7.4, 24 h
In short: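 Compound held in phosphate solution (pH = 7.4) at 25 °C and monitored by HPLC over 24 h. Stability judged from change in peak area.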

Structure (SMILES) | MIC [1] | MIC [2] | MIC [3] | MIC [4] | MIC [5] | MIC [6] | MIC [7] | MIC [8] | Stabilty [9]
CCCc1ccc(C(=O)O[C@@H]2[C@H](C)CN(C)CCOC(=O)[C@H](C)C(=O)[C@H](C)[C@@H](O[C@@H]3O[C@H](C)C[C@H](N(C)C)[C@H]3OC(=O)c3ccc(CCC)cc3)[C@](C)(OC)C[C@H]2C)cc1 | > 256 µg/mL | > 256 µg/mL | > 256 µg/mL | > 256 µg/mL | 64 µg/mL (≈ 76.5 µM) | > 128 µg/mL | > 256 µg/mL | > 128 µg/mL | 
CO[C@]1(C)C[C@@H](C)[C@H](OC(=O)c2ccc(Br)cc2)[C@H](C)CN(C)CCOC(=O)[C@H](C)C(=O)[C@H](C)[C@H]1O[C@@H]1O[C@H](C)C[C@H](N(C)C)[C@H]1OC(=O)c1ccc(Br)cc1 | > 256 µg/mL | > 256 µg/mL | > 256 µg/mL | > 256 µg/mL | 128 µg/mL (≈ 141 µM) | > 128 µg/mL | > 256 µg/mL | > 128 µg/mL | 
CO[C@]1(C)C[C@@H](C)[C@H](OC(=O)c2ccccc2)[C@H](C)CN(C)CCOC(=O)[C@H](C)C(=O)[C@H](C)[C@H]1O[C@@H]1O[C@H](C)C[C@H](N(C)C)[C@H]1OC(=O)c1ccccc1 | > 256 µg/mL | > 256 µg/mL | > 256 µg/mL | > 256 µg/mL | 128 µg/mL (≈ 170 µM) | > 128 µg/mL | > 256 µg/mL | > 128 µg/mL | Stable
COc1cccc(C(=O)O[C@@H]2[C@H](C)CN(C)CCOC(=O)[C@H](C)C(=O)[C@H](C)[C@@H](O[C@@H]3O[C@H](C)C[C@H](N(C)C)[C@H]3OC(=O)c3cccc(OC)c3)[C@](C)(OC)C[C@H]2C)c1 | > 256 µg/mL | > 256 µg/mL | > 256 µg/mL | > 256 µg/mL | 128 µg/mL (≈ 157 µM) | > 128 µg/mL | > 256 µg/mL | > 128 µg/mL | 
CO[C@]1(C)C[C@@H](C)[C@H](OC(=O)c2cccc(Br)c2)[C@H](C)CN(C)CCOC(=O)[C@H](C)C(=O)[C@H](C)[C@H]1O[C@@H]1O[C@H](C)C[C@H](N(C)C)[C@H]1OC(=O)c1cccc(Br)c1 | > 256 µg/mL | > 256 µg/mL | > 256 µg/mL | > 256 µg/mL | 64 µg/mL (≈ 70.3 µM) | > 128 µg/mL | > 256 µg/mL | > 128 µg/mL | 
CO[C@]1(C)C[C@@H](C)[C@H](OC(=O)c2cc(Cl)cc(Cl)c2)[C@H](C)CN(C)CCOC(=O)[C@H](C)C(=O)[C@H](C)[C@H]1O[C@@H]1O[C@H](C)C[C@H](N(C)C)[C@H]1OC(=O)c1cc(Cl)cc(Cl)c1 | > 256 µg/mL | > 256 µg/mL | > 256 µg/mL | > 256 µg/mL | 128 µg/mL (≈ 144 µM) | > 128 µg/mL | > 256 µg/mL | > 128 µg/mL | 
CO[C@]1(C)C[C@@H](C)[C@H](OC(=O)c2cccc([N+](=O)[O-])c2)[C@H](C)CN(C)CCOC(=O)[C@H](C)C(=O)[C@H](C)[C@H]1O[C@@H]1O[C@H](C)C[C@H](N(C)C)[C@H]1OC(=O)c1cccc([N+](=O)[O-])c1 | > 256 µg/mL | > 256 µg/mL | > 256 µg/mL | > 256 µg/mL | 128 µg/mL (≈ 152 µM) | > 128 µg/mL | > 256 µg/mL | > 128 µg/mL | 
CO[C@]1(C)C[C@@H](C)[C@H](OC(=O)c2ccc(C(F)(F)F)cc2)[C@H](C)CN(C)CCOC(=O)[C@H](C)C(=O)[C@H](C)[C@H]1O[C@@H]1O[C@H](C)C[C@H](N(C)C)[C@H]1OC(=O)c1ccc(C(F)(F)F)cc1 | > 256 µg/mL | > 256 µg/mL | > 256 µg/mL | > 256 µg/mL | 64 µg/mL (≈ 72 µM) | > 128 µg/mL | > 256 µg/mL | > 128 µg/mL | 
CO[C@]1(C)C[C@@H](C)[C@H](OC(=O)c2cccc(C)c2)[C@H](C)CN(C)CCOC(=O)[C@H](C)C(=O)[C@H](C)[C@H]1O[C@@H]1O[C@H](C)C[C@H](N(C)C)[C@H]1OC(=O)c1cccc(C)c1 | > 256 µg/mL | > 256 µg/mL | > 256 µg/mL | > 256 µg/mL | 128 µg/mL (≈ 164 µM) | > 128 µg/mL | > 256 µg/mL | > 128 µg/mL | 
CO[C@]1(C)C[C@@H](C)[C@H](OC(=O)c2ccc(F)cc2)[C@H](C)CN(C)CCOC(=O)[C@H](C)C(=O)[C@H](C)[C@H]1O[C@@H]1O[C@H](C)C[C@H](N(C)C)[C@H]1OC(=O)c1ccc(F)cc1 | > 256 µg/mL | > 256 µg/mL | > 256 µg/mL | > 256 µg/mL | 128 µg/mL (≈ 162 µM) | > 128 µg/mL | > 256 µg/mL | > 128 µg/mL | 
CO[C@]1(C)C[C@@H](C)[C@H](OC(=O)c2cccc(C(F)(F)F)c2)[C@H](C)CN(C)CCOC(=O)[C@H](C)C(=O)[C@H](C)[C@H]1O[C@@H]1O[C@H](C)C[C@H](N(C)C)[C@H]1OC(=O)c1cccc(C(F)(F)F)c1 | > 256 µg/mL | > 256 µg/mL | > 256 µg/mL | > 256 µg/mL | 128 µg/mL (≈ 144 µM) | > 128 µg/mL | > 256 µg/mL | > 128 µg/mL | Stable
COc1ccc(C(=O)O[C@@H]2[C@H](C)CN(C)CCOC(=O)[C@H](C)C(=O)[C@H](C)[C@@H](O[C@@H]3O[C@H](C)C[C@H](N(C)C)[C@H]3OC(=O)c3ccc(OC)cc3)[C@](C)(OC)C[C@H]2C)cc1 | > 256 µg/mL | > 256 µg/mL | > 256 µg/mL | > 256 µg/mL | 64 µg/mL (≈ 78.7 µM) | > 128 µg/mL | > 256 µg/mL | > 128 µg/mL | 
CO[C@]1(C)C[C@@H](C)[C@H](OC(=O)c2ccc([N+](=O)[O-])cc2)[C@H](C)CN(C)CCOC(=O)[C@H](C)C(=O)[C@H](C)[C@H]1O[C@@H]1O[C@H](C)C[C@H](N(C)C)[C@H]1OC(=O)c1ccc([N+](=O)[O-])cc1 | > 256 µg/mL | > 256 µg/mL | > 256 µg/mL | > 256 µg/mL | 64 µg/mL (≈ 75.9 µM) | > 128 µg/mL | > 256 µg/mL | > 128 µg/mL | 
CCOc1ccc(C(=O)O[C@@H]2[C@H](C)CN(C)CCOC(=O)[C@H](C)C(=O)[C@H](C)[C@@H](O[C@@H]3O[C@H](C)C[C@H](N(C)C)[C@H]3OC(=O)c3ccc(OCC)cc3)[C@](C)(OC)C[C@H]2C)cc1 | > 256 µg/mL | > 256 µg/mL | > 256 µg/mL | > 256 µg/mL | 128 µg/mL (≈ 152 µM) | > 128 µg/mL | > 256 µg/mL | > 128 µg/mL | 
CO[C@]1(C)C[C@@H](C)[C@H](OC(=O)c2ccccc2Br)[C@H](C)CN(C)CCOC(=O)[C@H](C)C(=O)[C@H](C)[C@H]1O[C@@H]1O[C@H](C)C[C@H](N(C)C)[C@H]1OC(=O)c1ccccc1Br | > 256 µg/mL | > 256 µg/mL | > 256 µg/mL | > 256 µg/mL | 128 µg/mL (≈ 141 µM) | > 128 µg/mL | > 256 µg/mL | > 128 µg/mL | 
CO[C@]1(C)C[C@@H](C)[C@H](OC(=O)c2cccc(F)c2)[C@H](C)CN(C)CCOC(=O)[C@H](C)C(=O)[C@H](C)[C@H]1O[C@@H]1O[C@H](C)C[C@H](N(C)C)[C@H]1OC(=O)c1cccc(F)c1 | > 256 µg/mL | > 256 µg/mL | > 256 µg/mL | > 256 µg/mL | 128 µg/mL (≈ 162 µM) | > 128 µg/mL | > 256 µg/mL | > 128 µg/mL | 
CCc1ccc(C(=O)O[C@@H]2[C@H](C)CN(C)CCOC(=O)[C@H](C)C(=O)[C@H](C)[C@@H](O[C@@H]3O[C@H](C)C[C@H](N(C)C)[C@H]3OC(=O)c3ccc(CC)cc3)[C@](C)(OC)C[C@H]2C)cc1 | > 256 µg/mL | > 256 µg/mL | > 256 µg/mL | > 256 µg/mL | 64 µg/mL (≈ 79.1 µM) | > 128 µg/mL | > 256 µg/mL | > 128 µg/mL | 
CO[C@]1(C)C[C@@H](C)[C@H](OC(=O)c2cccc(Cl)c2)[C@H](C)CN(C)CCOC(=O)[C@H](C)C(=O)[C@H](C)[C@H]1O[C@@H]1O[C@H](C)C[C@H](N(C)C)[C@H]1OC(=O)c1cccc(Cl)c1 | > 256 µg/mL | > 256 µg/mL | > 256 µg/mL | > 256 µg/mL | 64 µg/mL (≈ 77.9 µM) | > 128 µg/mL | > 256 µg/mL | > 128 µg/mL | 
CC[C@H]1OC(=O)[C@H](C)[C@@H](O[C@H]2C[C@@](C)(OC)[C@@H](O)[C@H](C)O2)[C@H](C)[C@@H](O[C@@H]2O[C@H](C)C[C@H](N(C)C)[C@H]2O)[C@](C)(O)C[C@@H](C)CN(C)[C@H](C)[C@@H](O)[C@]1(C)O [AZITHROMYCIN] | > 256 µg/mL | > 256 µg/mL | > 256 µg/mL | 256 µg/mL (≈ 342 µM) | ≤ 0.25 µg/mL | 32 µg/mL (≈ 42.7 µM) | 128 µg/mL (≈ 171 µM) | ≤ 0.25 µg/mL | 
CC[C@H]1OC(=O)[C@H](C)[C@@H](O[C@H]2C[C@@](C)(OC)[C@@H](O)[C@H](C)O2)[C@H](C)[C@@H](O[C@@H]2O[C@H](C)C[C@H](N(C)C)[C@H]2O)[C@](C)(OC)C[C@@H](C)C(=O)[C@H](C)[C@@H](O)[C@]1(C)O [CLARITHROMYCIN] | > 256 µg/mL | > 256 µg/mL | > 256 µg/mL | 256 µg/mL (≈ 342 µM) | ≤ 0.25 µg/mL | 16 µg/mL (≈ 21.4 µM) | 256 µg/mL (≈ 342 µM) | ≤ 0.25 µg/mL | 
